The text below walks through data of paper PMC6426446 (Bioorganic & medicinal chemistry, 2010).

Entries after “also recorded” stand apart in the source; their conditions may differ.

In general, IC50 refers to the concentration needed to halve the response being measured.

Data set [1] relates to CRL-2366 (DNA repair deficient brain glioblastoma). Nature of the data set: MTT assay CRL-2366. It is filed as cell-based. Conditions: Homo sapiens, read-out: IC50 MTT assay CRL-2366. Summed up:
(§1)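 Standard MTT growth-inhibition assay with DMSO as vehicle. CRL-2365 and CRL-2366 were kept in DMEM; MCF-7, A549 and mouse 3LL in RPMI-1640. Both media carried 10% fetal bovine serum, penicillin G (100 U/mL) and streptomycin (100 μg/mL). MCF-10A breast cells were grown in Mammary Epithelial Growth Medium.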

Data set [2] concerns CRL-2365 (brain glioblastoma). Nature of the data set: MTT assay CRL-2365. It is filed as cell-based. Conditions: Homo sapiens, read-out: IC50 MTT assay CRL-2365. Summed up: as §1
Data set [3] deals with cultured human and mouse cell lines. As to the kind of experiment: MTT assay, all tested cell lines. It is filed as cell-based. Summed up:
as §1
For orientation: Tetrazolium assays rely on reduction of a dye to a coloured formazan, in cell work by metabolically active cells.

Data set [4] concerns the target NADH-ubiquinone oxidoreductase (mitochondrial complex I) (Bos taurus, UniProt P03887+P17694+P42026). Nature of the data set: NADH-ubiquinone. The data set is classed as biochemical, bovine. Conditions: compared with 12.
A short description of data set [5]: Stability of purified compound. The data set is classed as physicochemical.
In data set [6] the test system is MCF-7 human breast carcinoma cells. Nature of the data set: Lactate assay. Conditions: MCF-7 cells, 3 h, varying concentrations. The data set is classed as cell-based. The method, boiled down:
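MCF-7 cells seeded at 2 × 10^5 per well and grown 24 h (about 50% confluence). Wells rinsed with pre-warmed Krebs-Ringer buffer, then exposed for 3 h to test compound in buffer against buffer-only controls. Supernatant lactate measured as absorbance change at 363 nm and converted using extinction coefficient 9.1 mM−1 cm−1. Three determinations per point; experiments repeated at least three times.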

The test system of another data set is NADH fumarate reductase. Conditions: cited from earlier work.
Data set [7] addresses NADH oxidase (complexes I, III and IV) (Bos taurus, UniProt P03887+P17694+P42026). Nature of the data set: NADH oxidase activity in bovine heart submitochondrial particles. Conditions: bovine heart SMP. It is filed as biochemical.

Sequence of NADH oxidase (complexes I, III and IV) (P03887 whole entry): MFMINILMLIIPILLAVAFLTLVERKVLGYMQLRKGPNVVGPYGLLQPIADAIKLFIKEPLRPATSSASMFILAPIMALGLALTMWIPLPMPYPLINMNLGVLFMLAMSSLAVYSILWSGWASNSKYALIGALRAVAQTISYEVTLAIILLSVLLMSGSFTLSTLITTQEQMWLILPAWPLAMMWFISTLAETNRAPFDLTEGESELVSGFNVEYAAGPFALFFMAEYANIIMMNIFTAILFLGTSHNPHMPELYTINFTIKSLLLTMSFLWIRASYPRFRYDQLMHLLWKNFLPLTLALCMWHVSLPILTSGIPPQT
Sequence of NADH oxidase (complexes I, III and IV) (P42026 38-216): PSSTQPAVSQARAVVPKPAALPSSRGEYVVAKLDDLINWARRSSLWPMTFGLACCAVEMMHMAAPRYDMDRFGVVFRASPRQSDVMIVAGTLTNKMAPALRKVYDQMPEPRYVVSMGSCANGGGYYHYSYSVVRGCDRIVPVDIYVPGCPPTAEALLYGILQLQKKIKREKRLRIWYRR
Sequence of NADH oxidase (complexes I, III and IV) (P17694 34-463): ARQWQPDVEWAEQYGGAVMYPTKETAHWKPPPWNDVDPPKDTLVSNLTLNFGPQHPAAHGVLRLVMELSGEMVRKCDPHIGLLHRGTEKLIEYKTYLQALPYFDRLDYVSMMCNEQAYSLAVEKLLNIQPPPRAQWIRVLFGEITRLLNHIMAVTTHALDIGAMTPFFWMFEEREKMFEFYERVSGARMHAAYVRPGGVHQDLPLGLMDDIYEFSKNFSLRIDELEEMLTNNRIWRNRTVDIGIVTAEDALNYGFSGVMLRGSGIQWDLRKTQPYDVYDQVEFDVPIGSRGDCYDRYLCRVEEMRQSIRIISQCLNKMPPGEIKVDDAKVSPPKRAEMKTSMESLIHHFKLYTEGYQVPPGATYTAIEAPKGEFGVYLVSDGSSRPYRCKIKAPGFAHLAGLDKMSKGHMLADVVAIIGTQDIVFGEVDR
Sequence of NADH-ubiquinone oxidoreductase (mitochondrial complex I) (P03887 whole entry): as the sequence (P03887 whole entry) above
Sequence of NADH-ubiquinone oxidoreductase (mitochondrial complex I) (P42026 38-216): as the sequence (P42026 38-216) above
Sequence of NADH-ubiquinone oxidoreductase (mitochondrial complex I) (P17694 34-463): as the sequence (P17694 34-463) above

Consider `CCCCCCCCC(C)(O)CCc1oc(=O)c(C)c(O)c1C` (racemic) [Compound 12, (rac)-6-[3-Hydroxy-3-methylundecyl]-3,5-dimethyl-4-hydroxypyran-2-one], for which the IC50 in data set [1] and in data set [2] was > 31 µM each time.
`CCCCCCCCC(C)(O)CCc1oc(C)c(C)c(=O)c1C` (racemic) [Compound 18, (rac)-2-[3-Hydroxy-3-methylundecyl]-3,5,6-trimethyl-4H-pyran-4-one]: the “Cytotoxicity (in words)” value in data set [3] was “no cytotoxicity”.
`CCCCCCCCC(C)(O)CCc1[nH]c(=O)c(C)c(O)c1C` (racemic) [Compound 21, (rac)-6-[3-Hydroxy-3-methylundecyl]-3,5-dimethyl-4-hydroxypyridin-2-one]: the “Potency relative to 12 as inhibitor of NADH-ubiquinone oxidoreductase” value in data set [4] is recorded as “more than 10 fold”. Besides, in data set [5], the “Stability after purification by preparative thin layer chromatography” value is “rather unstable”.
As to `CCCCCCCCCC(O)Cc1oc(OC)c(C)c(=O)c1C` (stereo not shown) [Compound 1, 2-(2-Hydroxyundecyl)-6-methoxy-3,5-dimethyl-4H-pyran-4-one], the “Stimulation of lactate production (in words)” value (“Stimulation” below) in data set [6] is listed as “strongly stimulated”. For the same molecule, in the data set on NADH fumarate reductase, the “Inhibitory activity toward NADH fumarate reductase (in words)” value is “strong inhibitory activity”.
`CCCCCCCC[C@@](C)(O)CCc1oc(=O)c(C)c(O)c1C` [Compound 13, (R)-6-[3-Hydroxy-3-methylundecyl]-3,5-dimethyl-4-hydroxypyran-2-one]: the IC50 in data set [1] and in data set [2] was > 31 µM each time.
With `CCCCCCCC[C@](C)(O)CCc1oc(=O)c(C)c(O)c1C` [Compound 14, (S)-6-[3-Hydroxy-3-methylundecyl]-3,5-dimethyl-4-hydroxypyran-2-one], the IC50 in data set [1] and in data set [2] was > 31 µM throughout. Further, the “Stimulation” value in data set [6] was “weakly stimulated”.
On to `CCCCCCCC[C@](C)(O)CCc1oc(OC)c(C)c(=O)c1C` [Compound 17, (S)-2-[3-Hydroxy-3-methylundecyl]-6-methoxy-3,5-dimethyl-4H-pyran-4-one], for which the “Stimulation” value in data set [6] was “strongly stimulated”.
Consider `CCCCC(O)Cc1oc(OC)c(C)c(=O)c1C` (stereo not shown) [Compound 22, 2-(2-Hydroxyhexyl)-6-methoxy-3,5-dimethyl-4H-pyran-4-one], for which, in data set [7], the “Inhibition of mitochondrial respiratory chain function (in words)” value is recorded as “did not inhibit; also recorded: no inhibitory activity”. Moreover, the “Stimulation” value in data set [6] is “weakly stimulated”.
On to `COc1oc(CC(O)CCCCCOc2ccc(-c3ccccc3)cc2)c(C)c(=O)c1C` (stereo not shown) [Compound 30, 2-[2-Hydroxy-7-(4-phenyl)phenoxyheptyl]-6-methoxy-3,5-dimethyl-4H-pyran-4-one], for which, in data set [6], the “Stimulation” value was “strongly stimulated”.
